According to ChEMBL document CHEMBL1121685, “Development of new mitomycin C and porfiromycin analogues” (J Med Chem, 1981):

Columns and labels:
Mus musculus [1] = experiment: Effect of compound on total white blood cell count in BDG1 male mice, after intraperitoneal administration at a dose of 1.3 mg/kg on day 5; type: functional
Method in brief: (§1)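 BDG₁ male mice received a single ip dose on day 0. The dose series topped out at the LD₅₀ level, or at twice the optimal dose for some agents. Total white blood cell count was taken on days 3, 5 and 7 and expressed as % change from untreated controls. Significance was set at p ≤ 0.05 or p ≤ 0.01.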

Mus musculus [2] = experiment: Effect of compound on total white blood cell count in BDG1 male mice, after intraperitoneal administration at a dose of 1.7 mg/kg on day 7; type: functional; method in brief: as §1
Mus musculus [3] = experiment: Effect of compound on total white blood cell count in BDG1 male mice, after intraperitoneal administration at a dose of 0.96 mg/kg on day 7; type: functional; method in brief: as §1
[4] = Therapeutic ratio is expressed as ratio of optimal dose and minimum effective dose; type: ADME; conditions: mouse; read-out: TR
Method in brief: (§2)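 10⁶ P-388 ascites cells implanted ip in CDF₁ female mice. Six mice per dose, 10 saline-injected controls, and a concurrent mitomycin C reference group. %T/C = median survival time of treated/control × 100. MED is the lowest dose giving %T/C > 125. Therapeutic ratio = optimal dose/MED.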

Mus musculus [5] = experiment: Effect of compound on total white blood cell count in BDG1 male mice, after intraperitoneal administration at a dose of 0.96 mg/kg on day 5; type: functional; method in brief: as §1
Mus musculus [6] = experiment: Effect of compound on total white blood cell count in BDG1 male mice, after intraperitoneal administration at a dose of 1.7 mg/kg on day 5; type: functional; method in brief: as §1
Mus musculus [7] = experiment: Effect of compound on total white blood cell count in BDG1 male mice, after intraperitoneal administration at a dose of 1.7 mg/kg on day 3; type: functional; method in brief: as §1
Mus musculus [8] = species on record: Mus musculus; experiment: Half-wave potential produced by the compound at their optimal dose; type: functional; parameters: unit not given here
Mus musculus [9] = experiment: Minimum effective dose that show activity against P-388 murine leukemia cells in CDF1 female mice, after intraperitoneal administration (optimal dose is 3.2 mg/kg); type: functional; conditions: P388, ip, read-out: MED; method in brief: as §2
Mus musculus [10] = experiment: Effect of compound on total white blood cell count in BDG1 male mice, after intraperitoneal administration at a dose of 0.96 mg/kg on day 3; type: functional; method in brief: as §1
Mus musculus [11] = experiment: Effect of compound on total white blood cell count in BDG1 male mice, after intraperitoneal administration at a dose of 1.3 mg/kg on day 3; type: functional; method in brief: as §1
Mus musculus [12] = species on record: Mus musculus; experiment: Degree of leukopenia produced by compound is assessed form Percent change in white cells on days 5; type: functional; method in brief: as §1
Mus musculus [13] = experiment: Effect of compound on total white blood cell count in BDG1 male mice, after intraperitoneal administration at a dose of 1.3 mg/kg on day 7; type: functional; method in brief: as §1
Mus musculus [14] = experiment: Antitumor activity against P-388 murine leukemia cells in CDF1 female mice after intraperitoneal administration at the specified optimal dose of 3.2 mg/kg; type: functional
Mus musculus [15] = experiment: Minimum effective dose that show activity against P-388 murine leukemia cells in CDF1 female mice, after intraperitoneal administration (optimal dose is 12.8 mg/kg); type: functional; conditions: P388, ip, read-out: MED; method in brief: as §2
Mus musculus [16] = experiment: Antitumor activity against P-388 murine leukemia cells in CDF1 female mice after intraperitoneal administration at the specified optimal dose of 12.8 mg/kg; type: functional
Mus musculus [17] = experiment: Effect of compound on total white blood cell count in BDG1 male mice, after intraperitoneal administration at a dose of 9.56 mg/kg on day 7; type: functional
Method in brief: (§3)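 Single ip dose given on day 0 to BDG₁ male mice. Total white blood cell count measured on days 3, 5 and 7, expressed as % change from control. Highest dose was at the LD₅₀, or at twice the optimal dose where so footnoted. Significance reported at p ≤ 0.05 and p ≤ 0.01. D marks death of one or more mice.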

Mus musculus [18] = experiment: Effect of compound on total white blood cell count in BDG1 male mice, after intraperitoneal administration at a dose of 12.57 mg/kg on day 3; type: functional; method in brief: as §1
Mus musculus [19] = experiment: Effect of compound on total white blood cell count in BDG1 male mice, after intraperitoneal administration at a dose of 17 mg/kg on day 5; type: functional
Method in brief: (§4)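 Single ip dose given on day 0 to BDG1 male mice over a descending dose series. Total white blood cell count is expressed as % change from untreated control on days 3, 5 and 7. Significance is flagged at p ≤ 0.05 and p ≤ 0.01.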

Mus musculus [20] = experiment: Effect of compound on total white blood cell count in BDG1 male mice, after intraperitoneal administration at a dose of 9.56 mg/kg on day 5; type: functional; method in brief: as §3
Mus musculus [21] = experiment: Effect of compound on total white blood cell count in BDG1 male mice, after intraperitoneal administration at a dose of 17 mg/kg on day 7; type: functional; method in brief: as §4
Mus musculus [22] = experiment: Effect of compound on total white blood cell count in BDG1 male mice, after intraperitoneal administration at a dose of 12.57 mg/kg on day 7; type: functional; method in brief: as §1
Mus musculus [23] = experiment: Effect of compound on total white blood cell count in BDG1 male mice, after intraperitoneal administration at a dose of 12.57 mg/kg on day 5; type: functional; method in brief: as §1
Mus musculus [24] = experiment: Effect of compound on total white blood cell count in BDG1 male mice, after intraperitoneal administration at a dose of 17 mg/kg on day 3; type: functional; method in brief: as §4
Mus musculus [25] = experiment: Effect of compound on total white blood cell count in BDG1 male mice, after intraperitoneal administration at a dose of 9.56 mg/kg on day 3; type: functional; method in brief: as §3
Mus musculus [26] = experiment: Effect of compound on total white blood cell count in BDG1 male mice, after intraperitoneal administration at a dose of 68.0 mg/kg on day 5; type: functional; method in brief: as §3
Mus musculus [27] = experiment: Effect of compound on total white blood cell count in BDG1 male mice, after intraperitoneal administration at a dose of 51 mg/kg on day 7; type: functional; method in brief: as §3
Mus musculus [28] = experiment: Effect of compound on total white blood cell count in BDG1 male mice, after intraperitoneal administration at a dose of 68.0 mg/kg on day 7; type: functional; method in brief: as §3
Mus musculus [29] = experiment: Effect of compound on total white blood cell count in BDG1 male mice, after intraperitoneal administration at a dose of 51 mg/kg on day 5; type: functional; method in brief: as §3
Mus musculus [30] = experiment: Effect of compound on total white blood cell count in BDG1 male mice, after intraperitoneal administration at a dose of 68.0 mg/kg on day 3; type: functional; method in brief: as §3
Mus musculus [31] = experiment: Effect of compound on total white blood cell count in BDG1 male mice, after intraperitoneal administration at a dose of 51 mg/kg on day 3; type: functional; method in brief: as §3

## COC1=C(C)C(=O)C2=C(C1=O)[C@@H](COC(N)=O)[C@@]1(OC)[C@H]3N[C@H]3CN21 [MITOMYCIN A]
Mus musculus [1]
  Change: -15%
Mus musculus [2]
  Change: 5%
Mus musculus [3]
  Change: 4%
[4]
  selectivity ratio: 64
Mus musculus [5]
  Change: -25%
Mus musculus [6]
  Change: -24%
Mus musculus [7]
  Change: -28%
Mus musculus [8]
  E1/2: -0.21
Mus musculus [9]
  minimal effective dose: 0.05 mg/kg
Mus musculus [10]
  Change: -11%
Mus musculus [11]
  Change: -12%
Mus musculus [12]
  Change: -2%
Mus musculus [13]
  Change: -9%
Mus musculus [14]
  T/C: 180%

## C#CCNC1=C(C)C(=O)C2=C(C1=O)[C@H](COC(N)=O)C1(OC)[C@@H]3N[C@@H]3CN21 (stereo not given in full)
[4]
  selectivity ratio: 64
Mus musculus [15]
  minimal effective dose: 0.2 mg/kg
Mus musculus [16]
  T/C: 358%
Mus musculus [17]
  Change: -28%
Mus musculus [18]
  Change: -68%
Mus musculus [19]
  Change: -75%
Mus musculus [20]
  Change: -56%
Mus musculus [8]
  E1/2: -0.41
Mus musculus [21]
  Change: -73%
Mus musculus [22]
  Change: -52%
Mus musculus [23]
  Change: -69%
Mus musculus [24]
  Change: -80%
Mus musculus [25]
  Change: -59%

## COC12[C@@H]3N[C@@H]3CN1C1=C(C(=O)C(NCCCl)=C(C)C1=O)[C@@H]2COC(N)=O (stereo not given in full)
Mus musculus [26]
  Change: -63%
[4]
  selectivity ratio: 8
Mus musculus [16]
  T/C: 190%
Mus musculus [27]
  Change: -23%
Mus musculus [28]
  Change: -35%
Mus musculus [29]
  Change: -61%
Mus musculus [30]
  Change: -71%
Mus musculus [31]
  Change: -55%
